Laboratory results taken from ChEMBL document CHEMBL4229410, “Facile construction of fused benzimidazole-isoquinolinones that induce cell-cycle arrest and apoptosis in colorectal cancer cells” (Bioorg Med Chem, 2018).
Active and inactive are the calls of the source. No cut-off for these calls is given here.

Key:
SW-620 [1] = assay: Induction of apoptosis in human SW620 cells assessed as increase in PARP activation after 48 hrs by Western blot analysis; format: functional, cell-based
[2] = target: Non-receptor tyrosine-protein kinase TYK2 (Homo sapiens, UniProt P29597); assay: Inhibition of human TYK2 JH1 catalytic domain (V877 to C1187 residues) expressed in mammalian expression system assessed as residual activity at 5 uM by KINOMEscan assay relative to control
Sequence of Non-receptor tyrosine-protein kinase TYK2 (P29597 whole entry, the tested form may be a part): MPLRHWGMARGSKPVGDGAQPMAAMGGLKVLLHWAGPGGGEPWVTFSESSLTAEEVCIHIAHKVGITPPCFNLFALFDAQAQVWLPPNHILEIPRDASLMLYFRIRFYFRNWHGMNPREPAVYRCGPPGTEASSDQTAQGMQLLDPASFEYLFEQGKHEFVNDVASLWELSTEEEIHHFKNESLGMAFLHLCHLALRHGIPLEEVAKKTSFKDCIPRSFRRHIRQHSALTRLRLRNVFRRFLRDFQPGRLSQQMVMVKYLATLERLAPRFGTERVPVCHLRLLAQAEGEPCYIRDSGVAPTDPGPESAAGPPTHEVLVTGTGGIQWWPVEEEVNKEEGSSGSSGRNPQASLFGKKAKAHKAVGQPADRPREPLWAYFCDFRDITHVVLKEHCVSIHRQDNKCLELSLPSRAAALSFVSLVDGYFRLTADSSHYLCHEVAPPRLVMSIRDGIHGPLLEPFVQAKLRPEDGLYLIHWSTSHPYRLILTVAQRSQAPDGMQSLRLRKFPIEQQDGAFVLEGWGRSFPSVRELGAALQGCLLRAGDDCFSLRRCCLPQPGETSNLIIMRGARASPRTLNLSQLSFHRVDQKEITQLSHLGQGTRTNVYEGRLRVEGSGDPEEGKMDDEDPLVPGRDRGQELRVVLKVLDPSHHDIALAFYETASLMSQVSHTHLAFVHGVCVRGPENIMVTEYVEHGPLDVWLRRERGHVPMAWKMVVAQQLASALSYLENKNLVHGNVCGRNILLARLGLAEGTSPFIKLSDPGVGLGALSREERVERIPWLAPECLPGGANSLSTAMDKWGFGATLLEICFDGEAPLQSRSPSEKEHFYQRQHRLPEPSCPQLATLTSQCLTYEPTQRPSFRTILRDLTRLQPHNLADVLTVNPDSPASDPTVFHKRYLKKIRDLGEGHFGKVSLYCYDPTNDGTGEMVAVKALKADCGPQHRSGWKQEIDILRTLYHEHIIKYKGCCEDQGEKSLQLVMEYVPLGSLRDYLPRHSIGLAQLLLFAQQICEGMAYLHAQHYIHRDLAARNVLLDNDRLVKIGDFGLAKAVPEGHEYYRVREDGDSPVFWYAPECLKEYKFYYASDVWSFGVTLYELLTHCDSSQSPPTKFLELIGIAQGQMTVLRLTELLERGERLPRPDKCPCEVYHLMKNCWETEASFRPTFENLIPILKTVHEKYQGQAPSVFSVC

[3] = target: Serine/threonine-protein kinase PAK 1 (Homo sapiens, UniProt Q13153); assay: Inhibition of human PAK1 (S149 to H545 residues) expressed in bacterial expression system assessed as residual activity at 5 uM by KINOMEscan assay relative to control
[4] = target: Serine/threonine-protein kinase B-raf (Homo sapiens, UniProt P15056); assay: Inhibition of human BRAF (S429 to E741 residues) expressed in mammalian expression system assessed as residual activity at 5 uM by KINOMEscan assay relative to control
HT-29 [5] = assay: Inhibition of PI3K in human HT-29 cells assessed as reduction in AKT phosphorylation at T308 residue up to 75 uM after 48 hrs by Western blot analysis; format: cell-based
HT-29 [6] = assay: Induction of apoptosis in human HT-29 cells assessed as necrotic cells at 75 uM after 48 hrs by Annexin-V-FITC/propidium iodide staining based flow cytometry (reference value: 1.6%); format: functional
[7] = target: T1, Mitogen-activated protein kinase 8 (Homo sapiens, UniProt P45983); assay: Binding affinity to full length human JNK1 (M1 to Q384 residues) expressed in mammalian expression system by KINOMEscan assay
T1 sequence (P45983 whole entry, the tested form may be a part): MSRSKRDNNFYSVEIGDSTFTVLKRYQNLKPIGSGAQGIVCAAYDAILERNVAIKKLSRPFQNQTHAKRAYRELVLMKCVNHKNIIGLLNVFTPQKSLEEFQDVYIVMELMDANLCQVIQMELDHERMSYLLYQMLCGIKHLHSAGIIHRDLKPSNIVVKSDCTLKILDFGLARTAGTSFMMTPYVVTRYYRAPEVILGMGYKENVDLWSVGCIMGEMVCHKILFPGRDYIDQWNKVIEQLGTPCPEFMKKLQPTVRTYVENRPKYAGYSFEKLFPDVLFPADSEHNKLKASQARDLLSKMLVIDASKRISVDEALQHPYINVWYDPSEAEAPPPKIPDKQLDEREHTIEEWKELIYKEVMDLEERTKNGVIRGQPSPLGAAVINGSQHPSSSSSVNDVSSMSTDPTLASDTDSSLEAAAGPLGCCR

[8] = target: NUAK family SNF1-like kinase 2 (Homo sapiens) (UniProt Q9H093); assay: Inhibition of human SNARK (P22 to A333 residues) expressed in mammalian expression system assessed as residual activity at 5 uM by KINOMEscan assay relative to control
TGF-beta receptor type-1 = TGF-beta receptor type-1 (Homo sapiens, UniProt P36897); assay: Binding affinity to human TGFBR1 (D179 to M503 residues) expressed in bacterial expression system by KINOMEscan assay
SW-620 [9] = assay: Induction of apoptosis in human SW620 cells assessed as late apoptotic cells at 75 uM after 48 hrs by Annexin-V-FITC/propidium iodide staining based flow cytometry (reference value: 1.2%); format: functional
HT-29 [10] = assay: Growth inhibition of human HT-29 cells by MTT assay; format: functional
In short: (§1)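 MTT viability assay: 3×10³ cells/well were pre-incubated for 24 h, then exposed to 0, 12.5, 25, 50, 100 or 200 μM for 12, 24, 48 or 72 h. MTT was added at 0.5 mg/mL final for 4 h, formazan dissolved in DMSO, and absorbance read at 570 nm. GI₅₀ was taken from growth-inhibition curves; mean ± SD of three independent experiments, each in sextuplicate.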

[11] = target: RAC-alpha serine/threonine-protein kinase (Homo sapiens, UniProt P31749); assay: Inhibition of human AKT1 expressed in bacterial expression system assessed as residual activity at 5 uM by KINOMEscan assay relative to control
[12] = target: Serine/threonine-protein kinase PAK 4 (Homo sapiens, UniProt O96013); assay: Binding affinity to partial length human PAK4 (Q144 to R438 residues) expressed in bacterial expression system by KINOMEscan assay
Sequence of Serine/threonine-protein kinase PAK 4 (O96013 whole entry, the tested form may be a part): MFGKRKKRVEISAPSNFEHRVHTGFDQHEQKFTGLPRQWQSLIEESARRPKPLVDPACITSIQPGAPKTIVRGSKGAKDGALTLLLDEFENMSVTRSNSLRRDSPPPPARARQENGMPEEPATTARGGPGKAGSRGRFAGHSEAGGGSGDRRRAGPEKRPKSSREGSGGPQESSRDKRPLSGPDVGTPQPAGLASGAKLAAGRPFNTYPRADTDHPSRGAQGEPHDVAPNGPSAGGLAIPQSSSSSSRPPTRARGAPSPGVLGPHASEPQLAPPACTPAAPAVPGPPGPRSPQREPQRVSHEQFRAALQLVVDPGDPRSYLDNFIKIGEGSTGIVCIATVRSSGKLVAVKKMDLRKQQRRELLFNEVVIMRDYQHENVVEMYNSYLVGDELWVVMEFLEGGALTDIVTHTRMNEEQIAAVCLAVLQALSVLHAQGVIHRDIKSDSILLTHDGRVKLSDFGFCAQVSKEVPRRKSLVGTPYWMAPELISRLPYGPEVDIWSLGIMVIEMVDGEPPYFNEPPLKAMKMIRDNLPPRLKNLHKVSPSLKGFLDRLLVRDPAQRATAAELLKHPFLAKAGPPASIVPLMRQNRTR

[13] = target: Bone morphogenetic protein receptor type-2 (Homo sapiens) (UniProt Q13873); assay: Inhibition of human BMPR2 (R179 to Q526 residues) expressed in mammalian expression system assessed as residual activity at 5 uM by KINOMEscan assay relative to control
Sequence of Bone morphogenetic protein receptor type-2 (Homo sapiens) (Q13873 whole entry, the tested form may be a part): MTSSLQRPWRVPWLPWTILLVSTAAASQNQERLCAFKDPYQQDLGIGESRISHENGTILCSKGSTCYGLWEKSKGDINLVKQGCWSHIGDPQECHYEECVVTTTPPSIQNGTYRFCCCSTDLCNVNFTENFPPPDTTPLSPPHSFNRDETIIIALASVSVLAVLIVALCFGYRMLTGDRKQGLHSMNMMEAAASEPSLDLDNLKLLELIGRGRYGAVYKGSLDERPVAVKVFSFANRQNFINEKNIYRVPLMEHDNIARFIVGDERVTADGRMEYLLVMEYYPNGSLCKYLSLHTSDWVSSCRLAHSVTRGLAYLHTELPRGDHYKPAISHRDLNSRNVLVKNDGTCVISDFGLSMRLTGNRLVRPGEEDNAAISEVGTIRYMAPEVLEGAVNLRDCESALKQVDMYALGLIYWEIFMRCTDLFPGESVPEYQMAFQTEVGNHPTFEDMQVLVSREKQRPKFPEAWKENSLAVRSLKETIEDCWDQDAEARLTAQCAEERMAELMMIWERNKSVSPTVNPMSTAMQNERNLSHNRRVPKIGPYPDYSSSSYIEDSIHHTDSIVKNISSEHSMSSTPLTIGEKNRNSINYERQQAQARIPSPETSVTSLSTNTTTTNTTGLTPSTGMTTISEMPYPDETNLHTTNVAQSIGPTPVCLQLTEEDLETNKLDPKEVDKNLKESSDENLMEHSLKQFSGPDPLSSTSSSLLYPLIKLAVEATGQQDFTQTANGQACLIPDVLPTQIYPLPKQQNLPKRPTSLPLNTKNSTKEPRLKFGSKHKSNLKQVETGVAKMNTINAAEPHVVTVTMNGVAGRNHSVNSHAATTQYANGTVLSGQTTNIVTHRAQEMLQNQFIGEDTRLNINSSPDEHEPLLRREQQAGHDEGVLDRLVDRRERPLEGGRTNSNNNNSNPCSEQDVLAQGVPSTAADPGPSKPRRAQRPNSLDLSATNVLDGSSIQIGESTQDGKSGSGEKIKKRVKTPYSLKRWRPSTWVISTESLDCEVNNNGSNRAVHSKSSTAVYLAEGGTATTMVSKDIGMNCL

[14] = target: Serine/threonine-protein kinase mTOR (Homo sapiens) (UniProt P42345); assay: Inhibition of mTOR in human HT-29 cells assessed as reduction in 4EBP1 phosphorylation up to 75 uM after 48 hrs by Western blot analysis; format: cell-based
[15] = target: Serine/threonine-protein kinase mTOR (Homo sapiens) (UniProt P42345); assay: Inhibition of mTOR in human SW620 cells assessed as reduction in 4EBP1 phosphorylation up to 75 uM after 48 hrs by Western blot analysis; format: cell-based
[16] = target: Ribosomal protein S6 kinase alpha-3 (Homo sapiens, UniProt P51812); assay: Inhibition of human N-terminal RSK2 kinase domain 1 (M1 to D394 residues) expressed in mammalian expression system assessed as residual activity at 5 uM by KINOMEscan assay relative to control
Sequence of Ribosomal protein S6 kinase alpha-3 (P51812 whole entry, the tested form may be a part): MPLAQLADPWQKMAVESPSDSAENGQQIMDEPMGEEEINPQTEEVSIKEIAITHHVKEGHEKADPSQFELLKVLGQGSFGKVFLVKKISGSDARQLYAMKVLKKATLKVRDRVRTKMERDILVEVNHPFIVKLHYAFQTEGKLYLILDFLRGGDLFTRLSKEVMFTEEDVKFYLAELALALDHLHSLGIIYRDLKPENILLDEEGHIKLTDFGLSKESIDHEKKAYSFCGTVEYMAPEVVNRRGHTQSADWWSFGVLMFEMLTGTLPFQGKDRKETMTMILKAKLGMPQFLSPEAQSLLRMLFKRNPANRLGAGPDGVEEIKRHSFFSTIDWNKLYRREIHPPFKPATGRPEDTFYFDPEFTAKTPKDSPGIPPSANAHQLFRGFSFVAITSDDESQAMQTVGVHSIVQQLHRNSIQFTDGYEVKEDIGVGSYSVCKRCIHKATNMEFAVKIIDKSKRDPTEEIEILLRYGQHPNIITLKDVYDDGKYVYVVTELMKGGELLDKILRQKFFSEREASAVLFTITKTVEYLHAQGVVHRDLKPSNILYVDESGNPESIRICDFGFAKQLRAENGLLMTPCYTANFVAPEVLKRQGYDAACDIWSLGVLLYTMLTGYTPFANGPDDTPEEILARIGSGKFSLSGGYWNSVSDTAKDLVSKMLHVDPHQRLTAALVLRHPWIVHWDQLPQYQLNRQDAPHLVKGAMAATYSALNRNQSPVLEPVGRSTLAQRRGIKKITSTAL

[17] = target: Dual specificity tyrosine-phosphorylation-regulated kinase 1B (Homo sapiens, UniProt Q9Y463); assay: Inhibition of full length human DYRK1B (M1 to S629 residues) expressed in bacterial expression system assessed as residual activity at 5 uM by KINOMEscan assay relative to control
SW-620 [18] = assay: Induction of apoptosis in human SW620 cells assessed as necrotic cells at 25 uM after 48 hrs by Annexin-V-FITC/propidium iodide staining based flow cytometry (reference value: 0.9%); format: functional
SW-620 [19] = assay: Induction of apoptosis in human SW620 cells assessed as reduction in MCL1 expression after 48 hrs by Western blot analysis; format: functional, cell-based
[20] = target: Platelet-derived growth factor receptor alpha (Homo sapiens, UniProt P16234); assay: Inhibition of human PDGFRA (V575 to D1002 residues) expressed in mammalian expression system assessed as residual activity at 5 uM by KINOMEscan assay relative to control
SW-620 [21] = assay: Growth inhibition of human SW620 cells by MTT assay; format: functional; in short: as §1
Aurora kinase B = Aurora kinase B (Homo sapiens, UniProt Q96GD4); assay: Binding affinity to human AURKB (D25 to A303 residues) expressed in mammalian expression system by KINOMEscan assay
HT-29 [22] = assay: Effect on total mTOR expression in human HT-29 cells up to 75 uM after 48 hrs by Western blot analysis; format: ADME, cell-based; conditions: ht-29, 48 h
In short: (§2)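 HT29 or SW620 cells were treated at 0, 25, 50 and 75 μM for 48 h and lysed in RIPA with protease and phosphatase inhibitors. Protein was quantified by BCA. 50 μg lysate was run on 8–15% SDS-PAGE and transferred to PVDF. Blocking was 5% BSA/TBST for 2 h; primary antibodies were applied overnight at 4 °C, then HRP secondary 1 h at room temperature.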

SW-620 [23] = assay: Effect on total 4EBP1 expression in human SW620 cells up to 75 uM after 48 hrs by Western blot analysis; format: ADME, cell-based; conditions: sw-620, 48 h; in short: as §2
Focal adhesion kinase 1 = Focal adhesion kinase 1 (Homo sapiens, UniProt Q05397); assay: Inhibition of human FAK (D402 to R696 residues) expressed in bacterial expression system assessed as residual activity at 5 uM by KINOMEscan assay relative to control
Sequence of Focal adhesion kinase 1 (Q05397 2-1052 limits assumed): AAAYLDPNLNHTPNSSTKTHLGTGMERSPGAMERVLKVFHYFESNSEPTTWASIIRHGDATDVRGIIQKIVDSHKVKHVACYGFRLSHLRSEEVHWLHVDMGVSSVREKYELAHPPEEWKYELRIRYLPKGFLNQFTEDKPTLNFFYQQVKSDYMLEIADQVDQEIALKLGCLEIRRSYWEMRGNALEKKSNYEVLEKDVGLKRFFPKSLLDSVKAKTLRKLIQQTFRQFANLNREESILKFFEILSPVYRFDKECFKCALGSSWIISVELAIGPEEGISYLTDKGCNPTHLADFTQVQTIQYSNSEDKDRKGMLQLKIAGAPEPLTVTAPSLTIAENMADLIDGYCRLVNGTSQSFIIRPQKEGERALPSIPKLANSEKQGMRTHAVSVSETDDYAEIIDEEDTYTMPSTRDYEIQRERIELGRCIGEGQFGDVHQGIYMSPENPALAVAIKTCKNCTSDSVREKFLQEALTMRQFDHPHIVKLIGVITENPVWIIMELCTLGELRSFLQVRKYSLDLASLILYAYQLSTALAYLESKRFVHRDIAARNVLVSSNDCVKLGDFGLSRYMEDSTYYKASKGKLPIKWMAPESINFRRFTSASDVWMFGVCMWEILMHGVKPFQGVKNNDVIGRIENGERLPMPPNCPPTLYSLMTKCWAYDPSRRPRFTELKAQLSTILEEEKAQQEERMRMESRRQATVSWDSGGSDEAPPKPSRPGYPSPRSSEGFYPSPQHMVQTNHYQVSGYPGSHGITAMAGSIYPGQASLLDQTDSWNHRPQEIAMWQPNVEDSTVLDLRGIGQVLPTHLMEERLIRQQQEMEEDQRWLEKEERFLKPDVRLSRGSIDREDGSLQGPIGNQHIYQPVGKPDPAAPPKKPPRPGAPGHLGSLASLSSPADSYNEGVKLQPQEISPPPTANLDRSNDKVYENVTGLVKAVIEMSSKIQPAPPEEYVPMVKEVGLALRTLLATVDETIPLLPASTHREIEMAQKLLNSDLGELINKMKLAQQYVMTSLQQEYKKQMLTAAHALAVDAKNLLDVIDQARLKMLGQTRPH

[24] = target: T1, Mitogen-activated protein kinase 8; assay: Inhibition of full length human JNK1 (M1 to Q384 residues) expressed in mammalian expression system assessed as residual activity at 5 uM by KINOMEscan assay relative to control
HT-29 [25] = assay: Induction of apoptosis in human HT-29 cells assessed as late apoptotic cells at 75 uM after 48 hrs by Annexin-V-FITC/propidium iodide staining based flow cytometry (reference value: 4.1%); format: functional

CC(C)CN(C(=O)c1cccnc1)c1c2ccccc2c(=O)n2c1[nH]c1ccccc12
Activity (SW-620 [1]): Dose-dependent effect | Activity [2]: 73% | Activity [3]: 100% | Activity [4]: 82% | inhibition (HT-29 [5]): Active | Activity (HT-29 [6]): 18.8% | Kd [7]: ≥ 5 µM | Activity [8]: 100% | Kd (TGF-beta receptor type-1): ≥ 5 µM | Activity (SW-620 [9]): 19.6% | GI50 (HT-29 [10]): 24.1 µM | Activity [11]: 98% | Kd [12]: ≥ 5 µM | Activity [13]: 100% | inhibition [14]: Active | inhibition [15]: Active | Activity [16]: 91% | Activity [17]: 95% | Activity (SW-620 [18]): 3.1% | Activity (SW-620 [19]): Dose-dependent effect | Activity [20]: 100% | GI50 (SW-620 [21]): 23.8 µM | Kd (Aurora kinase B): ≥ 5 µM | Activity (HT-29 [22]): Non-Toxic | Activity (SW-620 [23]): Non-Toxic | Activity (Focal adhesion kinase 1): 100% | Activity [24]: 69% | Activity (HT-29 [25]): 31.1%
